Laboratory results published in ChEMBL document CHEMBL1938381, “Design, synthesis, and structure-activity relationship studies of conformationally restricted mutilin 14-carbamates” (2012).
≈ marks a conversion by molar mass, not a printed value.

Key:
Assay type in all cases: functional
Streptococcus pneumoniae [1] = assay: Ratio of Linezolid MIC to compound MIC for Streptococcus pneumoniae
[2] = test system: Staphylococcus epidermidis; assay: Antibacterial activity against methicillin-resistant Staphylococcus epidermidis by agar microdilution method
Outline: (§1)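 MIC by agar microdilution following NCCLS standard M7-A6 (2003), tested against clinical isolates: MRSA n = 6, MRSE n = 5, MSSA n = 5, MSSE n = 5; values given as a single MIC or a range across isolates.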

Staphylococcus aureus [3] = assay: Antibacterial activity against methicillin-resistant Staphylococcus aureus by agar microdilution method; outline: as §1
[4] = test system: Staphylococcus epidermidis; assay: Antibacterial activity against methicillin-susceptible Staphylococcus epidermidis by agar microdilution method; outline: as §1
[5] = test system: Staphylococcus epidermidis; assay: Ratio of Linezolid MIC to compound MIC for methicillin-susceptible Staphylococcus epidermidis
Staphylococcus aureus [6] = assay: Antibacterial activity against methicillin-susceptible Staphylococcus aureus by agar microdilution method; outline: as §1
Streptococcus pneumoniae [7] = assay: Antibacterial activity against Streptococcus pneumoniae by agar microdilution method
Outline: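 MIC read by agar microdilution following NCCLS standard M7-A6 (2003), against a panel of 3 Streptococcus pneumoniae clinical isolates. Values in µg/mL, given as a range where the isolates differed.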

Staphylococcus aureus [8] = assay: Ratio of Linezolid MIC to compound MIC for methicillin-susceptible Staphylococcus aureus

Which Ratio (Streptococcus pneumoniae [1]) does the source give for C=C[C@]1(C)C[C@@H](OC(=O)N2Cc3ccc(NC(=O)[C@@H]4CCCN4)cc3C2=O)[C@]2(C)[C@H](C)CC[C@]3(CCC(=O)[C@H]32)[C@@H](C)[C@@H]1O.Cl here?
The Ratio was 4.

What about the MIC [2] of the same compound?
The MIC was 0.25 µg/mL.

And the MIC (Staphylococcus aureus [3])?
Its MIC is 0.25 µg/mL.

What about the MIC [4] of the same compound?
Its MIC is 0.25 µg/mL.

What about the Ratio [5] of the same compound?
Its Ratio is 4.

And the MIC (Staphylococcus aureus [6])?
The MIC was 0.25 µg/mL.

And the MIC (Streptococcus pneumoniae [7])?
The MIC was 0.5 µg/mL.

And the Ratio (Staphylococcus aureus [8])?
Its Ratio is 4.

Which Ratio (Streptococcus pneumoniae [1]) does the source give for C=C[C@]1(C)C[C@@H](OC(=O)N2Cc3ccc(F)cc3C2=O)[C@]2(C)[C@H](C)CC[C@]3(CCC(=O)[C@H]32)[C@@H](C)[C@@H]1O here?
Its Ratio is 4.

What about the MIC [2] of the same compound?
The MIC was 0.125 µg/mL (≈ 0.251 µM).

What about the MIC (Staphylococcus aureus [3]) of the same compound?
Its MIC is 0.125 µg/mL (≈ 0.251 µM).

What about the MIC [4] of the same compound?
The MIC was 0.125 µg/mL (≈ 0.251 µM).

What about the Ratio [5] of the same compound?
The Ratio was 4.

And the MIC (Staphylococcus aureus [6])?
Its MIC is 0.125 µg/mL (≈ 0.251 µM).

And the MIC (Streptococcus pneumoniae [7])?
Its MIC is 0.125 µg/mL (≈ 0.251 µM).

What about the Ratio (Staphylococcus aureus [8]) of the same compound?
Its Ratio is 4.

What does the source list for C=C[C@]1(C)C[C@@H](OC(=O)N2Cc3cc(N4CCN(C)CC4)ccc3C2=O)[C@]2(C)[C@H](C)CC[C@]3(CCC(=O)[C@H]32)[C@@H](C)[C@@H]1O?
Ratio (Streptococcus pneumoniae [1]): 4; MIC [2]: 0.125 µg/mL (≈ 0.216 µM); MIC (Staphylococcus aureus [3]): 0.125 µg/mL (≈ 0.216 µM); MIC [4]: 0.125 µg/mL (≈ 0.216 µM); Ratio [5]: 4; MIC (Staphylococcus aureus [6]): 0.125 µg/mL (≈ 0.216 µM); MIC (Streptococcus pneumoniae [7]): 0.25 µg/mL (≈ 0.433 µM); Ratio (Staphylococcus aureus [8]): 4

Which Ratio (Streptococcus pneumoniae [1]) does the source give for C=C[C@]1(C)C[C@@H](OC(=O)N2Cc3cc(N)ccc3C2=O)[C@]2(C)[C@H](C)CC[C@]3(CCC(=O)[C@H]32)[C@@H](C)[C@@H]1O here?
Its Ratio is 4.

What about the MIC [2] of the same compound?
The MIC was 0.125 µg/mL (≈ 0.253 µM).

What about the MIC (Staphylococcus aureus [3]) of the same compound?
Its MIC is 0.125 µg/mL (≈ 0.253 µM).

And the MIC [4]?
The MIC was 0.125 µg/mL (≈ 0.253 µM).

What about the Ratio [5] of the same compound?
Its Ratio is 4.

What about the MIC (Staphylococcus aureus [6]) of the same compound?
Its MIC is 0.125 µg/mL (≈ 0.253 µM).

What about the MIC (Streptococcus pneumoniae [7]) of the same compound?
Its MIC is 0.125 µg/mL (≈ 0.253 µM).

What about the Ratio (Staphylococcus aureus [8]) of the same compound?
Its Ratio is 4.

For C=C[C@]1(C)C[C@@H](OC(=O)N2CCc3cc(OC)c([N+](=O)[O-])cc3C2=O)[C@]2(C)[C@H](C)CC[C@]3(CCC(=O)[C@H]32)[C@@H](C)[C@@H]1O, which Ratio (Streptococcus pneumoniae [1]) is on record?
The Ratio was 4.

What about the MIC [2] of the same compound?
The MIC was 0.25 µg/mL (≈ 0.44 µM).

And the MIC (Staphylococcus aureus [3])?
The MIC was 0.25 µg/mL (≈ 0.44 µM).

And the MIC [4]?
Its MIC is 0.25 µg/mL (≈ 0.44 µM).

What about the Ratio [5] of the same compound?
The Ratio was 4.

And the MIC (Staphylococcus aureus [6])?
The MIC was 0.125 µg/mL (≈ 0.22 µM).

What about the MIC (Streptococcus pneumoniae [7]) of the same compound?
The MIC was 0.25 µg/mL (≈ 0.44 µM).

What about the Ratio (Staphylococcus aureus [8]) of the same compound?
Its Ratio is 4.
